From ChEMBL document CHEMBL3425481, “Design, synthesis and anticancer activity of matrine-1H-1,2,3-triazole-chalcone conjugates” (Bioorg Med Chem Lett, 2015)
Active and inactive are the calls of the source. The calls are words filed in the database; no cut-off is given here.

Experiments:
A549 [1] = experiment: Antiproliferative activity against human A549 cells assessed as inhibition of cell proliferation incubated for 48 hrs by CCK8 assay; format: functional, cell-based; settings: A549, 48 h
Method in brief: (§1)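 Human A549 lung, Hela cervical, Bel-7402 hepatocellular and MCF-7 breast cancer cells, plus mouse embryo fibroblast NIH3T3, tested for anti-proliferative activity by CCK-8 assay. For the matrine combination tests, the chalcone and matrine were used at a 1:1 molar ratio; values given as IC50.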

MCF7 [2] = experiment: Antiproliferative activity against human MCF7 cells assessed as inhibition of cell proliferation incubated for 48 hrs in presence of matrine by CCK8 assay; format: functional, cell-based; settings: MCF7, 48 h; method in brief: as §1
A549 [3] = experiment: Antiproliferative activity against human A549 cells assessed as inhibition of cell proliferation incubated for 48 hrs in presence of matrine by CCK8 assay; format: functional, cell-based; settings: A549, 48 h; method in brief: as §1
HeLa [4] = experiment: Antiproliferative activity against human HeLa cells assessed as inhibition of cell proliferation incubated for 48 hrs by CCK8 assay; format: functional, cell-based; method in brief: as §1
MCF7 [5] = experiment: Antiproliferative activity against human MCF7 cells assessed as inhibition of cell proliferation incubated for 48 hrs by CCK8 assay; format: functional, cell-based; settings: MCF7, 48 h; method in brief: as §1
HeLa [6] = experiment: Antiproliferative activity against human HeLa cells assessed as inhibition of cell proliferation incubated for 48 hrs in presence of matrine by CCK8 assay; format: functional, cell-based; method in brief: as §1
[7] = Antiproliferative activity against mouse NIH/3T3 cells assessed as inhibition of cell proliferation incubated for 48 hrs by CCK8 assay; format: cell-based; settings: NIH3T3, 48 h; method in brief: as §1
[8] = Antiproliferative activity against human Bel7402 cells assessed as inhibition of cell proliferation incubated for 48 hrs in presence of matrine by CCK8 assay; format: functional, cell-based; settings: Bel-7402, 48 h; method in brief: as §1
[9] = Antiproliferative activity against human Bel7402 cells assessed as inhibition of cell proliferation incubated for 48 hrs by CCK8 assay; format: functional, cell-based; settings: Bel-7402, 48 h; method in brief: as §1
A549 [10] = experiment: Induction of apoptosis in human A549 cells at 15 to 50 uM incubated for 24 hrs by Annexin V-FITC/propidium iodide double staining based flow cytometry; format: functional
Method in brief: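 A549 cells exposed for 24 h at three concentrations alongside a 0.1% DMSO control. Cells double-stained with Annexin V-FITC/propidium iodide and analysed by flow cytometry. Early apoptosis was read from the lower-right quadrant and late apoptosis from the upper-right, and both were summed. Done in triplicate, with statistics compared to control.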

A549 [11] = experiment: Antitumor activity against human A549 cells xenografted in Balb/ca-nu mouse assessed as tumor growth inhibition at 5 mg/kg, iv dosed every 3 days for total of 7 dosing rounds measured on day 14 after treatment; format: functional; settings: read-out: TGI
Method in brief: (§2)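 A549 xenograft in mice, dosed by tail vein injection every 3 days; vehicle saline plus 0.2% Tween 80. n = 8 per treatment group, 6 in the vehicle group. Mean ± SE.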

A549 [12] = experiment: Antitumor activity against human A549 cells xenografted in Balb/ca-nu mouse assessed as tumor growth inhibition at 5 mg/kg, iv dosed every 3 days for total of 7 dosing rounds measured on day 20 after treatment; format: functional; settings: read-out: TGI; method in brief: as §2
A549 [13] = experiment: Antitumor activity against human A549 cells xenografted in Balb/ca-nu mouse assessed as tumor growth inhibition at 5 mg/kg, iv dosed every 3 days for total of 7 dosing rounds measured on day 16 after treatment; format: functional; settings: read-out: TGI; method in brief: as §2
A549 [14] = experiment: Antitumor activity against human A549 cells xenografted in Balb/ca-nu mouse assessed as tumor growth inhibition at 5 mg/kg, iv dosed every 3 days for total of 7 dosing rounds measured on day 12 after treatment; format: functional; settings: read-out: TGI; method in brief: as §2
A549 [15] = experiment: Antitumor activity against human A549 cells xenografted in Balb/ca-nu mouse assessed as tumor growth inhibition at 5 mg/kg, iv dosed every 3 days for total of 7 dosing rounds measured on day 10 after treatment; format: functional; settings: read-out: TGI; method in brief: as §2
A549 [16] = experiment: Antitumor activity against human A549 cells xenografted in Balb/ca-nu mouse assessed as tumor growth inhibition at 10 mg/kg, iv dosed every 3 days for total of 7 dosing rounds measured on day 8 after treatment; format: functional, organism-based; design: dose 10 mg/kg; method in brief: as §2
A549 [17] = experiment: Antitumor activity against human A549 cells xenografted in Balb/ca-nu mouse assessed as tumor growth inhibition at 5 mg/kg, iv dosed every 3 days for total of 7 dosing rounds measured on day 18 after treatment; format: functional; settings: read-out: TGI; method in brief: as §2

| Compound | IC50 (A549 [1]) | IC50 (MCF7 [2]) | IC50 (A549 [3]) | IC50 (HeLa [4]) | IC50 (MCF7 [5]) | IC50 (HeLa [6]) | IC50 [7] | IC50 [8] | IC50 [9] | Activity (A549 [10]) | inhibition in vivo at 5 mg/kg (A549 [11]) | inhibition in vivo at 5 mg/kg (A549 [12]) | inhibition in vivo at 5 mg/kg (A549 [13]) | inhibition in vivo at 5 mg/kg (A549 [14]) | inhibition in vivo at 5 mg/kg (A549 [15]) | TGI (A549 [16]) | inhibition in vivo at 5 mg/kg (A549 [17]) |
| --- | --- | --- | --- | --- | --- | --- | --- | --- | --- | --- | --- | --- | --- | --- | --- | --- | --- |
| C#CCOc1ccc(C(=O)/C=C/c2ccccc2)c(O)c1 | > 50 µM | > 50 µM | > 50 µM | > 50 µM | > 50 µM | > 50 µM | 66.6 µM | > 50 µM | – | – | – | – | – | – | – | – | – |
| O=C1CCC[C@@H]2[C@H]3CCCN4CCC[C@@H](CN12)[C@@H]34 [MATRINE] | > 50 µM | – | – | > 50 µM | > 50 µM | – | – | – | > 50 µM | 28.4% | – | – | – | – | – | – | – |
| CC(=O)O[C@H]1C(=O)[C@@]2(C)[C@H]([C@H](OC(=O)c3ccccc3)[C@]3(O)C[C@H](OC(=O)[C@H](O)[C@@H](NC(=O)c4ccccc4)c4ccccc4)C(C)=C1C3(C)C)[C@]1(OC(C)=O)CO[C@@H]1C[C@@H]2O [PACLITAXEL] | 2.82 µM | – | – | 0.38 µM | – | – | 20 µM | – | – | – | 79.5% | 89.1% | 85.4% | 70.4% | 58.3% | Active | 88.9% |
| O=C(/C=C/c1ccc([N+](=O)[O-])cc1)c1ccc(OCc2cn([C@H]3CC(=O)N4C[C@@H]5CCCN6CCC[C@@H]([C@H]56)[C@H]4C3)nn2)cc1 | 14.5 µM | – | – | 6.06 µM | 11.5 µM | – | 35.7 µM | – | 16.2 µM | – | – | – | – | – | – | – | – |
